In ChEMBL document CHEMBL3425428, “Sesquiterpenoid tropolone glycosides from Liriosma ovata” (J Nat Prod, 2015):

Key:
[1] = molecular target: Human immunodeficiency virus type 1 reverse transcriptase (Human immunodeficiency virus 1, UniProt Q72547); assay: Inhibition of human immunodeficiency virus-1 reverse transcriptase associated RNase H activity using 18-nucleotide 3,-fluorescein-labeled RNA substrate by fluorescence resonance energy transfer assay
Summary of the method: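 Inhibition of HIV RT-associated RNase H activity was measured by a previously described method, with β-thujaplicinol as positive control and IC50 as the readout.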

[2] = test system: Human immunodeficiency virus 1; assay: Antiviral activity against HIV1 infected in human H9 cells assessed as protection against virus-induced cytopathic effect by tetrazolium reduction based colorimetric technique; type: functional, organism-based
Summary of the method: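 HIV cytopathicity assay run by a previously reported protocol. Compounds tested at up to 50 μM, with dideoxycytidine as positive control.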

CEM-SS = assay: Cytotoxicity against human CEM-SS cells assessed as cell growth inhibition; type: cell-based
Summary of the method: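 CEM-SS cells were exposed to compounds at concentrations up to 50 μM, and cytotoxicity was scored as cell growth inhibition.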

Compound | IC50 [1] | EC50 ([2]; h9) | IC50 (CEM-SS) | EC50 ([2]; Human immunodeficiency virus 1, H9, read-out: EC50)
C=C(C)[C@@H]1CCc2cc(O[C@@H]3O[C@H](COC(=O)CC(C)(O)CC(=O)O)[C@@H](O)[C@H](O)[C@H]3O)c(=O)cc(C)c2C1 (stereo partly specified) | 34 µM | Not Active | > 50 µM | –
Cc1cc(=O)c(O[C@@H]2O[C@H](COC(=O)CC(C)(O)CC(=O)O)[C@@H](O)[C@H](O)[C@H]2O)cc2c1C[C@H](C(C)(C)O)CC2 (stereo partly specified) | > 50 µM | Not Active | > 50 µM | –
Nc1ccn([C@H]2CC[C@@H](CO)O2)c(=O)n1 [ZALCITABINE] | – | – | 61 µM | 0.079 µM
CC(C)c1ccc(O)c(=O)c(O)c1 [BETA-THUJAPLICINOL] | 0.26 µM | Not Active | 2.3 µM | –
